Our source for the IC50 and Activity values is ChEMBL document CHEMBL1137504, “Effect of indole ethyl isothiocyanates on proliferation, apoptosis, and MAPK signaling in neuroblastoma cell lines” (Bioorg Med Chem Lett, 2007).

Active and inactive are the calls of the source. The calls are words filed in the database; no cut-off is given here.

Data set [1] deals with SK-N-SH. Nature of the data set: Cytotoxicity against human SK-N-SH cells after 48 hrs. It is filed as functional, cell-based. The method in brief: (§1)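 Cells were seeded at 5 × 10^5 per T75 flask and grown to about 80% confluency. Lines were NB (IMR-32, SH-SY5Y, SMS-KCNR, SK-N-SH) or primary human lung fibroblasts (LF1, passage 10). Cells were exposed to 2.5–40 μM drug for 48 hrs and viability was read by MTS. Triplicates were run, and values are mean ± SD of a representative experiment as % viability of untreated cells.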

The test system of data set [2] is SMS-KCNR. Nature of the data set: Cytotoxicity against SMS-KCNR cells after 48 hrs by MTS assay. Particulars: Homo sapiens. It is filed as functional, cell-based. A digest of the protocol:
as §1
(Tetrazolium assays rely on reduction of a dye to a coloured formazan, in cell work by metabolically active cells.)

In data set [3] the test system is IMR-32. The data set can be described thus: Cytotoxicity against IMR32 cells after 48 hrs by MTS assay. It is filed as functional, cell-based. The note with it: Homo sapiens. A digest of the protocol: as §1
Data set [4] has as its system SH-SY5Y. The data set can be described thus: Cytotoxicity against SH-SY5Y cells after 48 hrs by MTS assay. The format is functional, cell-based. The note with it: Homo sapiens. The method in brief:
as §1

In data set [5] the target is RAC-alpha serine/threonine-protein kinase (Homo sapiens) (UniProt P31749). Nature of the data set: Inhibition of AKT in SMS-KCNR cells after 36 hrs by Western blotting. It is filed as cell-based. The method in brief: (§2)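 SMS-KCNR cells at about 80% confluency were treated with 3 μM drug for the indicated times, then lysed in NP-40 buffer with protease and phosphatase inhibitors. Lysates (50 μg protein per lane) were run on 12% SDS-PAGE and blotted to PVDF. Blots were blocked in 5% milk and probed overnight at 4 °C with 1:1000 primary antibodies in 5% BSA. Targets were phospho and total JNK, p38 and Akt, pro and active caspase-3, -8 and -9, and cleaved PARP-1, with β-actin as loading control.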
In general terms: In western blotting, separated proteins are transferred to a membrane and probed.

The nature of data set [6]: Cytotoxicity against lung fibroblast cells after 48 hrs by MTS assay. The note with it: human. The format is cell-based. The method in brief: as §1
The target of data set [7] is MAP kinase p38 (Homo sapiens) (UniProt O15264+Q15759+Q16539+P53778). The data set can be described thus: Effect on p38 activation in SMS-KCNR cells after 1 hr by Western blotting. The format is cell-based. The method in brief:
as §2

The subject of data set [8] is SMS-KCNR. Nature of the data set: Effect on JNK activation in SMS-KCNR cells after 1 hr by Western blotting. The note with it: Homo sapiens. The format is cell-based. The method in brief:
as §2

For data set [9], the system named is SMS-KCNR. Nature of the data set: Induction of apoptosis in SMS-KCNR cells assessed as increase in caspase 3 activation by Western blotting. It is filed as functional, cell-based. Particulars: Homo sapiens. A digest of the protocol: as §2
In data set [10] the test system is SMS-KCNR. Nature of the data set: Induction of apoptosis in SMS-KCNR cells assessed as increase in caspase 8 activation by Western blotting. Particulars: Homo sapiens. It is filed as functional, cell-based. The method in brief:
as §2

Data set [11] concerns SMS-KCNR. Nature of the data set: Induction of apoptosis in SMS-KCNR cells assessed as increase in caspase 9 activation by Western blotting. It is filed as functional, cell-based. The note with it: Homo sapiens. The method in brief: as §2
The subject of data set [12] is SMS-KCNR. The data set can be described thus: Induction of apoptosis in SMS-KCNR cells assessed as increase in PARP1 activation by Western blotting. The format is functional, cell-based. The note with it: Homo sapiens. A digest of the protocol:
as §2

The test system of data set [13] is SMS-KCNR. The data set can be described thus: Inhibition of cell proliferation of SMS-KCNR cells […] after 48 hrs by BrdU assay. The note with it: Homo sapiens. It is filed as functional, cell-based. A digest of the protocol:
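SMS-KCNR cells were plated at 5 × 10^3 per well, attached overnight, and treated with 300 nM–5 μM drug for 48 hrs. BrdU (10 μM final) was added for a further 6 hrs. Fixed cells were incubated with anti-BrdU–peroxidase for 2 hrs at 37 °C, developed with TMB, stopped with sulfuric acid, and read at 450 nm after blank subtraction. Triplicates were run, expressed as % of untreated absorbance.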
(Uptake of a labelled nucleoside into DNA is a usual measure of proliferation.)

Data set [14] in a line: Cell cycle arrest in SMS-KCNR cells by accumulation at G0/G1 phase at 3 uM after 12 hrs by flow cytometry. Particulars: Homo sapiens. The format is functional, cell-based. The method in brief: (§3)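 Cells were plated in 100 mm dishes at 7.5 × 10^5 per dish, left to attach overnight, then exposed to 3.0 μM drug for 12 or 24 hrs. Floating and scraped adherent cells were pooled and fixed in ice-cold 70% ethanol for 30 min. They were stained with 50 μg/mL propidium iodide plus 100 μg/mL RNase, 30 min at 37 °C in the dark. Flow cytometry read 10,000 gated single-cell events per sample. Results are given as % of cells per sub-population, with sub-G0/G1 taken as apoptotic.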

The nature of data set [15]: Cell cycle arrest in SMS-KCNR cells by accumulation at S phase at 3 uM after 12 hrs by flow cytometry. It is filed as functional, cell-based. Particulars: Homo sapiens. A digest of the protocol:
as §3

A short description of data set [16]: Cell cycle arrest in SMS-KCNR cells by accumulation at G2/M phase at 3 uM after 12 hrs by flow cytometry. Particulars: Homo sapiens. The format is functional, cell-based. The method in brief:
as §3

Data set [17] in a line: Induction of apoptosis in SMS-KCNR cells at 3 uM after 12 hrs by flow cytometry. It is filed as functional, Homo sapiens. The method in brief:
as §3

Data set [18] can be described thus: Cell cycle arrest in SMS-KCNR cells by accumulation at G0/G1 phase at 3 uM after 24 hrs by flow cytometry. It is filed as functional, cell-based. The note with it: Homo sapiens. A digest of the protocol:
as §3

Data set [19] in a line: Cell cycle arrest in SMS-KCNR cells by accumulation at S phase at 3 uM after 24 hrs by flow cytometry. It is filed as functional, cell-based. The note with it: Homo sapiens. A digest of the protocol:
as §3

The nature of data set [20]: Cell cycle arrest in SMS-KCNR cells by accumulation at G2/M phase at 3 uM after 24 hrs by flow cytometry. The format is functional, cell-based. The note with it: Homo sapiens. The method in brief:
as §3

A short description of data set [21]: Induction of apoptosis in SMS-KCNR cells at 3 uM after 24 hrs by flow cytometry. It is filed as functional, Homo sapiens. A digest of the protocol: as §3
Data set [22] concerns SMS-KCNR. Nature of the data set: Cytotoxicity against SMS-KCNR cells at 2.5 uM to 5.0 uM after 48 hrs by MTS assay. Particulars: Homo sapiens. The format is functional, cell-based. A digest of the protocol:
as §1

Data set [23] relates to SMS-KCNR. Nature of the data set: Reduction of SMS-KCNR cell viability at 5 uM after 48 hrs in presence of Z-VAD-FM. The format is functional, cell-based. The note with it: Homo sapiens. A digest of the protocol: (§4)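 SMS-KCNR cells were pre-incubated for 2 hrs with 40 μM caspase inhibitor (Z-VAD-FM, Z-DEVD-FMK, Z-IETD-FMK or Z-LEHD-FMK). Drug was then added at 5.0 μM for 48 hrs and viability measured. Triplicates were run, and values are mean ± SD of a representative experiment as % viability of untreated cells.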

In data set [24] the test system is SMS-KCNR. Nature of the data set: Reduction of SMS-KCNR cell viability at 5 uM after 48 hrs in presence of Z-DEVD-FMK. It is filed as functional, cell-based. The note with it: Homo sapiens. The method in brief: as §4
Data set [25] has as its system SMS-KCNR. The data set can be described thus: Reduction of SMS-KCNR cell viability at 5 uM after 48 hrs in presence of Z-IETD-FMK. It is filed as functional, cell-based. The note with it: Homo sapiens. A digest of the protocol:
as §4

In data set [26] the test system is SMS-KCNR. The data set can be described thus: Reduction of SMS-KCNR cell viability at 5 uM after 48 hrs in presence of Z-LEHD-FMK. Particulars: Homo sapiens. It is filed as functional, cell-based. A digest of the protocol: as §4

RAC-alpha serine/threonine-protein kinase (Homo sapiens), sequence (P31749 whole entry): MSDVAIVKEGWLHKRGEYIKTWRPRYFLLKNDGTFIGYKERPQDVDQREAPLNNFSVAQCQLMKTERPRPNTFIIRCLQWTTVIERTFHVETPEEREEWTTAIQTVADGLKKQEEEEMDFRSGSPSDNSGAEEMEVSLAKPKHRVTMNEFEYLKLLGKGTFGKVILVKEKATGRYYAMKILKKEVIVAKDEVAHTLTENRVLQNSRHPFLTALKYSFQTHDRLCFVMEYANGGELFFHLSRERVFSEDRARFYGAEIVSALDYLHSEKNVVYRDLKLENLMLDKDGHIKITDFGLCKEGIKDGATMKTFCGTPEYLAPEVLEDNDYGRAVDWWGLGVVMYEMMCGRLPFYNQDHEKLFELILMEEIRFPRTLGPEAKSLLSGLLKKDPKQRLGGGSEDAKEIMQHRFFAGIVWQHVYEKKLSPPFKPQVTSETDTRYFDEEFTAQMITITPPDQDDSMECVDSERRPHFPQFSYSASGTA

In the case of `S=C=NCCc1c[nH]c2ccc(OCc3ccccc3)cc12`, the 50% inhibitory concentration (IC50) – broadly, the concentration that gives 50% inhibition – in data set [1] was less than 2500 nM. For the same compound, the Activity result in data set [2], in data set [3] and in data set [4] was “Dose-dependent effect” in each case.

Regarding `Cc1cccc2c(CCN=C=S)c[nH]c12`, the IC50 in data set [1] was less than 2500 nM. Further, the outcome in data set [5], in [7], in data set [8], in [9], in data set [10] and in [11] was Active. The result in [12], in [13], in data set [22], in data set [23], in data set [24] and in [25] was Active. For the same compound, the result in [26] was Active. Moreover, the Activity entry in data set [2] is “Dose-dependent effect”; in [3], “Dose-dependent effect”; in data set [4], “Dose-dependent effect”; in data set [6], “Not Active”; in [14], 66.4%; in data set [15], 7.3%. Also, the Activity in data set [16] was 26.3%; in data set [17], 19.7%; in [18], 68.9%; in data set [19], 6.5%; in data set [20], 24.5%; in data set [21], 18.8%.
